NPY-Y2 antag: blocks the human neuropeptide Y Y2 receptor; NPY-Y2 expressing cells, antagonist mode; inhibition, % at 2.7 µM; 140,000 tested, 0.99% active; P49146
Target sequence (P49146 whole entry, looked up): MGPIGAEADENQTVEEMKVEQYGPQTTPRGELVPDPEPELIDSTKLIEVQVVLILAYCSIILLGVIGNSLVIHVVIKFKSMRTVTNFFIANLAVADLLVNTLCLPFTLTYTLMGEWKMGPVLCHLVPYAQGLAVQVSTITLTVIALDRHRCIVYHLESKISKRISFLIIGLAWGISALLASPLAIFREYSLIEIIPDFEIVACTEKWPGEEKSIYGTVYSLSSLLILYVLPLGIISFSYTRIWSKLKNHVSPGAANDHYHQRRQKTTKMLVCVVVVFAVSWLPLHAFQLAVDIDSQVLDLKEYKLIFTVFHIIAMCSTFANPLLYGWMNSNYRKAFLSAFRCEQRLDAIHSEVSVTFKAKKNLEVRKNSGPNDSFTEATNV
NPY-Y2 PAM-ag: human NPY-Y2 potentiation or agonism, primary screen; cells expressing NPY-Y2, potentiator/agonist read-out; activation, % at 3.6 µM; 220,000 tested, 0.45% active; AID 1359; in the data active = activation above about 27%;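 note: cells stimulated with NPY near EC25 plus isoproterenol at EC100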
NPY1 pot ag: human NPY-Y1 potentiation or agonism, primary screen; activation, % at 3.6 µM; AID 1304; 220,000 tested, 0.37% active; NPY-Y1 expressing cells, potentiator/agonist activation; P25929; in the data active = activation above about 33%, passing the limit was not always enough;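 note: cells stimulated with NPY at EC10 then isoproterenol at EC100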
NPY Y1 blocker: NPY-Y1 (human) receptor antagonism. P25929. HEK293-CNG Y1 cells, membrane potential fluorescence; NPY at EC95, then isoproterenol. inhibition, % at 3.6 µM. 200,000 tested, 1% active. AID 1040;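 active = inhibition above the campaign mean inhibition of all tested compounds plus 3 SD, cut at about 20% in these data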
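material = HEK293 cells with Y1 receptor plus CNG channel | also added = NPY 25 nM then isoproterenol 1 µM plus Ro 20-1724 25 µM | schedule = dye 3 h, compound 60 min room temperature, stimulation 45 min | measured by = membrane potential fluorescence | benchmarks = high control isoproterenol alone, low control NPY with isoproterenol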
NPY1 antag conf: human NPY-Y1 antagonism, confirmation; shares compounds with NPY Y1 blocker; HEK293-CNG NPY-Y1, membrane potential fluorescence, cAMP; NPY challenge against isoproterenol-raised cAMP; inhibition, % at 3.6 µM; 1,200 tested, 21% active; AID 1254; in the data active = inhibition above about 20%
NPY-Y2 antag ct: antagonizes human NPY-Y2, counter-screen to NPY-Y1 antagonists. inhibition, % at 3.6 µM. shares compounds with NPY Y1 blocker. 1,200 tested, 28% active. HEK293 NPY-Y2 CNG membrane potential fluorescence, antagonism; cells given NPY, then isoproterenol. AID 1255
Hits are given with their value; n = inactive; x = no result shown. An excerpt weighted towards active compounds, which were near 1.8% of everything screened. Cut-off read from the data, not from the text of the source, unless noted: active = inhibition above about 17%; inactive = the rest.

SMILES | NPY-Y2 antag | NPY-Y2 PAM-ag | NPY1 pot ag | NPY Y1 blocker | NPY1 antag conf | NPY-Y2 antag ct
COc1cccc(C2=NOC(C(=O)NCc3ccccc3)C2)c1 (stereo not given) | n | n | n | 45.3 | n | 27.8
CC(C)COP(=O)(OCC(C)C)C(Nc1ccccc1)c1ccccc1 (stereo not given) | x | n | n | x | x | x
COc1cccc(CNC(=O)Cc2nc3nc(C)cc(C)n3n2)c1 | n | n | n | n | x | x
CCOc1ccc(S(=O)(=O)N2c3ccccc3CC2C)cc1 (stereo not given) | n | n | n | 38 | n | 17
COc1ccc(/C=C/c2cc(C(F)(F)F)on2)cc1 | x | n | n | x | x | x
CCn1c2c(c(=N)c3c1CCC3)CCC2 | n | n | n | n | x | x
C=CCN=c1scc(-c2ccccc2)n1/N=C/c1ccccn1 | n | n | n | n | x | x
O=C(N/N=C/c1ccccc1F)c1ccc(COc2ccccc2Cl)o1 | n | n | n | n | x | x
CC(=O)Oc1ccc(/C=N/NS(=O)(=O)c2ccccc2)cc1 | x | n | n | n | x | x
Cc1ccccc1NC(=S)NC1(C)CCS(=O)(=O)C1 (stereo not given) | n | n | n | n | x | x
CCN(CCn1cccn1)Cc1c(C(=O)N2C[C@@H](C)O[C@@H](C)C2)nc2ccc(Cl)cn12 | x | n | n | n | x | x
CCOC(=O)C1CCN(C(=O)CCS(=O)(=O)c2ccc3c(c2)CC(C)N3C(=O)CC)CC1 (stereo not given) | x | n | n | 37 | n | n
CCOC(=O)c1c(NC(=O)CN2CCN(C)CC2)sc(C(=O)Nc2ccccc2)c1C | x | n | n | 27 | n | n
Cc1ccc(NC(=S)NNC(=O)c2nnn(-c3ccccc3)c2C)cc1 | n | n | n | n | x | x
O=[N+]([O-])c1ccc(O)c(/C=N/NC2=NS(=O)(=O)c3ccccc32)c1 | x | n | n | 35.1 | n | n
Cc1cccc(C(=O)NCCNc2nc3cc(C)c(C)cc3cc2C)c1 | x | n | n | 45.0 | 29.5 | 33.1
CC(=O)NC(NC(=S)Nc1ccc(S(N)(=O)=O)cc1)C(Cl)(Cl)Cl (stereo not given) | x | n | n | x | x | x
COc1ccccc1CCNC(=O)c1nc(-c2cccs2)no1 | x | n | n | 24 | n | n
Cn1c2ccccc2c2cnn(CC(=O)O)c(=O)c21 | n | n | n | 26 | n | n
O=C(Nc1ccc(C(=O)N2CCCC2)cc1)c1ccccc1F | n | n | n | n | x | x
Cc1ccccc1-c1nnn(CC(=O)NCc2ccc3c(c2)OCO3)n1 | n | n | n | 22 | n | n
COc1cc2c(cc1NC(C)=O)CCCC2 | n | n | n | n | x | x
COc1ccc(CCNS(=O)(=O)c2ccc(OC)cc2)cc1 | n | n | n | 22.9 | n | n
O=C(COc1ccc2ccccc2c1)NCCc1ccc2c(c1)OCCO2 | n | n | n | 25 | n | n
CC(C)(C)n1nnnc1C(c1cccnc1)N(Cc1ccccc1)Cc1cccs1 (stereo not given) | n | n | n | 21 | n | n
SMILES | NPY-Y2 antag | NPY-Y2 PAM-ag | NPY1 pot ag | NPY Y1 blocker | NPY1 antag conf | NPY-Y2 antag ct
Brc1ccc(-c2csc(/N=C/N3CCCC3)n2)cc1 | x | n | n | 32 | 31 | n
O=c1c2ccccc2nc(-c2ccco2)n1Cc1ccccc1 | n | n | n | n | x | x
O=C(CSc1nc2ccccc2c(=O)n1Cc1ccco1)N1CCCC1 | x | n | n | n | x | x
CC1=C(C)CC(C(=O)Nc2ccc3c(c2)OCO3)C(C(=O)O)C1 (stereo not given) | x | n | n | n | x | x
COC(=O)CNC(c1ccccc1)c1cc(Br)ccc1NS(=O)(=O)c1ccccc1 (stereo not given) | n | n | n | 27 | n | n
CC(C)CCn1c(Oc2ccccc2Cl)nc2c1c(=O)n(C)c(=O)n2C | n | n | n | 36 | n | n
Cc1cccc(-c2nsc(SCC(=O)NCC3CCCO3)n2)c1 (stereo not given) | x | n | n | 30 | n | n
CC(=O)Nc1ccc(OCC(O)CNC2CCCC2)cc1 (stereo not given) | n | n | n | n | x | x
CC(C)(C)n1nnnc1C(c1cccs1)N(Cc1ccccc1)Cc1cccnc1 (stereo not given) | n | n | n | 26 | n | n
OC1CCCN(Cc2ccc3ccc4cccc5ccc2c3c45)C1 (stereo not given) | n | n | n | 25 | n | 17
O=c1c2ccccc2nc(-c2ccc(Br)cc2)n1Cc1ccccc1 | n | n | n | 24 | 21 | 32
COC(=O)[C@@]1(Cc2ccc(F)cc2)[C@H]2c3cc(C(=O)N4CCCC4)n(Cc4ccc(C(F)(F)F)nc4)c3C[C@H]2CN1C(=O)c1ccccc1 | n | n | n | 28 | 28 | n
CCCc1ncc(C(O)c2ccccc2OC)n1C (stereo not given) | x | n | n | n | x | x

Assay outcomes (PubChem)
